Cav32 inh: Cav3.2 calcium influx blockers – cell-based, Fluo-4 calcium fluorescence, FDSS, MLSMR library, primary screen. 100,000 compounds, 4% hits. Voltage-dependent T-type calcium channel subunit alpha-1H (Homo sapiens), O95180. AID 449739, 2010. B-score at 10 µM. Cav3.2-expressing cells; hits give low values;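 active = single-dose well whose peak fluorescence ratio is a statistical outlier from its plate by either plate-standardised score or position-corrected B-score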
CYP2C9 activ: human CYP2C9 activators, primary screen, biochemical, luminescence | Cytochrome P450 2C9 (Homo sapiens), P11712 | recombinant CYP2C9, luciferin-H conversion; hits give high values; factor 1 = untreated enzyme, 0 = blocked | 96,000 compounds, 1.4% hits | activation factor at 5 µM;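 active = activation factor of 2 or more for CYP2C9 at a 5 µM dose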;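 note: 0 = sulfaphenazole-blocked wells and 1 = vehicle-only wells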
CYP2C19 inh: blockers of cytochrome P450 2C19 activity – biochemical, luminescence, ADME assay, primary screen. P33261. CYP2C19 Supersomes, luciferin-H EGE luminescence, 30 min. inhibition, % at 5 µM. 96,000 compounds, 21% hits. AID 778, 2007;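 active = CYP2C19 inhibition above a set limit at 5 µM in the primary screen, cut at about 50% in these data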;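 note: plate controls were negative control wells for no effect and 2.5 mM tranylcypromine positive control for full effect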
Target sequence (P33261 whole entry, looked up): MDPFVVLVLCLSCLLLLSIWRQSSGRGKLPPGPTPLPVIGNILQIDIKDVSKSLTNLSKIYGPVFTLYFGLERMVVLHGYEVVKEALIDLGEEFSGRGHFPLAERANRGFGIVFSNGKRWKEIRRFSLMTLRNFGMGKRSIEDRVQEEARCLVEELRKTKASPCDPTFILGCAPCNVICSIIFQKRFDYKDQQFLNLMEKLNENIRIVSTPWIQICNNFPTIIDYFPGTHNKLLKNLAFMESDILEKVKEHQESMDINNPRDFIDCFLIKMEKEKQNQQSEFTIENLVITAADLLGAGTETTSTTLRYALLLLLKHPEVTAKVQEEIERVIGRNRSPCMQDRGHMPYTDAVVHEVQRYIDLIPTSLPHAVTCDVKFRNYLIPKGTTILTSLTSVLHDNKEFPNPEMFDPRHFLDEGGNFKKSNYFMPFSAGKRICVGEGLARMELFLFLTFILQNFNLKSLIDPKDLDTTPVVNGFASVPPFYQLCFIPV
HIV Rev-RRE inh: HIV-1 Rev-RRE binding inhibitors, primary screen, biochemical, FRET, protein-RNA interaction; inhibition, % at 8 µM; Rev peptide-RRE RNA binding; 97,000 compounds, 0.79% hits; AID 704, 2007;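 active = inhibition above the screen-wide mean plus 3 SD, cut at about 35% in these data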;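 note: 0% = median DMSO wells and 100% = median Neomycin B control wells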
Target sequence (P05866 whole entry, looked up): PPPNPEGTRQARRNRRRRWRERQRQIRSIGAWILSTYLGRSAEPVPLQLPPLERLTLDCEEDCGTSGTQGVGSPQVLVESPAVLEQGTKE
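Test system: Cy5-tagged RRE RNA duplex with fluorescein-tagged Rev peptide | Read-out: % inhibition of FRET ratio versus controls | Probe or stimulus: Labelled Rev peptide | Incubation: 5 min RNA-compound premix plus 15 min binding step, 25 °C | Technique: FRET fluorescence readout | Benchmarks: DMSO low control, neomycin B high control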
CYP2C19 act: human CYP2C19 activators, primary screen, biochemical, luminescence; recombinant CYP2C19, luciferin-H EGE luminescence; hits give high values; 0 = fully inhibited enzyme, 1 = untreated enzyme; activation factor at 5 µM; 96,000 tested, under 10 active;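 active = activation factor of at least 2 at 5 µM in the primary screen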;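 note: 0 = wells with 2.5 mM tranylcypromine and 1 = vehicle-only wells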
CYP2C9 inh: blockers of cytochrome P450 2C9 activity – biochemical, luminescence, ADME assay, primary screen; inhibition, % at 5 µM; CYP2C9 Supersomes, luciferin-H conversion; 96,000 compounds, 20% hits;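 active = blocking of liver enzyme CYP2C9 beyond about 50% at 5 µM, limit read from the data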
* hit, by the source's call; . = no result given. Sampled rows, rich in hits. Any-hit rate of the full collection: about 27%.

SMILES | Cav32 inh | CYP2C9 activ | CYP2C19 inh | HIV Rev-RRE inh | CYP2C19 act | CYP2C9 inh
C#CCNc1nc(CC)nc2c1nnn2Cc1ccccc1F | -0.58 | 0.9 | 52* | 5 | 0.5 | 10
O=C(COC(=O)c1ccco1)Nc1ccc(Br)cc1 | -0.34 | 0.6 | 25 | 3 | 0.7 | 37
O=C(Cn1nc(Cc2ccncc2)c2ccccc2c1=O)N1CCc2ccccc2C1 | . | 0.2 | 88* | 6 | 0.1 | 80*
O=S(=O)(c1ccccc1)n1ccc2ccccc21 | -2.6 | 2.4* | 36 | 5 | 0.6 | -138
CCOc1ccc(C(O)c2nccn2Cc2ccccc2)cc1 (stereo not given) | 0.17 | 0.7 | 80* | -3 | 0.2 | 35
CCOc1cc(/C=N/NC(=O)c2ccncc2)ccc1OC(=O)c1ccc([N+](=O)[O-])cc1 | 0.025 | 0.9 | -3 | 14 | 1 | 9
CCn1c(SCc2nc3ccccc3c(=O)[nH]2)nnc1-c1ccncc1 | -0.02 | 0.6 | 94* | 4 | 0.1 | 37
Cc1cc(C)n2nc(SCC(=O)N/N=C/c3ccc(F)cc3)nc2n1 | -0.28 | 1 | 25 | 3 | 0.8 | -3
COc1c(Br)cc(Br)cc1C(=O)O | 0.84 | 0.9 | -17 | 3 | 1.2 | 6
O=C(CSc1ncn[nH]1)Nc1ccccc1C(=O)O | -0.85 | 1 | -5 | 5 | 1 | 1
CC1CC(=O)C=C(O)C1C(=O)OC(C)(C)C (stereo not given) | 0.23 | 0.6 | 11 | -1 | 0.9 | 42
O=S(=O)(NCC(c1cccnc1)N1CCN(Cc2ccccc2)CC1)c1ccccc1 (stereo not given) | 1.4 | . | . | 11 | . | .
Cc1nonc1NC(=O)CSc1nnc(-c2ccoc2C)n1-c1cccc(Cl)c1 | -4.4* | . | . | 14 | . | .
CCOc1ccc2[nH]c(=O)c(CN(Cc3ccc(F)cc3)C(=O)c3ccco3)cc2c1 | -4.3* | 0.8 | 22 | 4 | 0.8 | 22
Cn1c(CN2CCCCC2)c(C#N)c2ccccc21 | -1.2 | 0.9 | 98* | 5 | 0 | 13
O=C(COc1ccc(S(=O)(=O)N2CCc3ccccc32)cc1Cl)NCc1ccccn1 | -1.8 | 0.1 | 94* | 5 | 0.1 | 94*
CC1(C)CC(=O)c2cc(OCC(=O)O)ccc2O1 | 0.14 | 1 | 3 | 7 | 1 | 3
O=C(CSc1nc(-c2ccccc2Cl)ns1)NCc1ccco1 | -1.1 | 0.4 | 36 | -3 | 0.6 | 63*
Cc1ccc(C(=O)C(C(=O)/C=C/c2ccccc2)=C2SCCCS2)cc1 | -1.7 | . | . | 16 | . | .
Cc1ncsc1C(=O)Nc1nc2c(s1)CCCC2 | 0.45 | 0.8 | 66* | -5 | 0.3 | 19
O=C(CSc1nnc(-c2ccncc2)n1Cc1ccco1)c1ccc(Cl)cc1 | 0.49 | 0.1 | 95* | 4 | 0.1 | 92*
Cn1c(-c2c(N)n(CCc3ccccc3)c3nc4ccccc4nc23)nc2ccccc21 | -3.6 | 0 | 58* | 44* | 0.4 | 100*
C=C(C)CSc1nnc(-c2ccccc2)n1N | . | 1 | 5 | 5 | 0.9 | -5
O=C(CN1C(=O)CCS(=O)(=O)c2ccccc21)NCc1ccc2c(c1)OCO2 | 0.33 | 1 | 90* | . | 0.1 | 2
NC(=O)CC(NC(=O)Cc1ccc(Br)cc1)c1ccc(NCCc2ccc(F)cc2)c([N+](=O)[O-])c1 (stereo not given) | 0.49 | . | . | . | . | .
SMILES | Cav32 inh | CYP2C9 activ | CYP2C19 inh | HIV Rev-RRE inh | CYP2C19 act | CYP2C9 inh
Cc1ccc(C(=O)OCCN2CCN(c3ncc(C(F)(F)F)cc3Cl)CC2)cc1 | -0.41 | 0.7 | 18 | 2 | 0.8 | 26
COc1ccc(OC)c(NS(=O)(=O)Cc2ccccc2)c1 | . | 1.4 | 94* | 6 | 0.1 | -36
CCOc1ncccc1C(=O)OCC(=O)c1cc(C)n(Cc2ccco2)c1C | -4.9* | 2.3* | 80* | -1 | 0.2 | -127
CSc1ccccc1NC(=O)c1ccccc1N(Cc1ccccc1)S(C)(=O)=O | -4.9 | 0.4 | 43 | 11 | 0.6 | 59*
O=C(Oc1ccc2c(c1)C(=O)c1ccccc1CO2)c1ccccc1 | -0.95 | 0.3 | 17 | 15 | 0.8 | 73*
O=C(CN1CCN(Cc2ccccc2)CC1)Nc1ccc(Cl)cn1 | 0.43 | 0.8 | 9 | 5 | 0.9 | 15
c1ccc(-c2noc(-c3cccnc3)n2)cc1 | 0.39 | 1 | 13 | 3 | 0.9 | 4
COc1ccc(C)cc1S(=O)(=O)N(C)CC(=O)N1CCCCCC1 | 0.23 | 0.5 | 49 | 0 | 0.5 | 47
CC(CCN(C)C)OC(=O)c1ccc(C(C)c2ccccc2)o1 (stereo not given) | 0.17 | 0.9 | 61* | -3 | 0.4 | 10
Cc1cccc(OC(=O)C2C(c3ccccc3)C(C(=O)O)C2c2ccccc2)c1 (stereo not given) | -2.2 | 0.4 | 10 | 1 | 0.9 | 59*
CCCc1ncc(C(O)c2cccc3ccccc23)n1C (stereo not given) | 0.42 | 0.6 | 61* | 4 | 0.4 | 40
NC(=O)C1CCCNC1 (stereo not given) | 0.85 | . | . | . | . | .
COc1ccc(CNC(=O)c2noc3c2CCCC3)cc1 | -5.4* | 0.8 | 18 | -3 | 0.8 | 19
CC1(C)C(=O)Nc2ccccc2N1C(=O)COC(=O)CCSc1ccccc1 | 0.28 | 0.9 | 42 | 14 | 0.6 | 13
COc1cc(C2N=C(c3ccccc3)NO2)cc(Br)c1O (stereo not given) | -0.21 | 1.1 | 87* | -1 | 0.1 | -7
O=C(NCc1cccnc1)c1ccc(=O)oc1 | -0.22 | 1 | -11 | 5 | 1.1 | -3
O=C(Nc1nc2ccccc2[nH]1)C1CC(=O)N(c2ccc3c(c2)OCCO3)C1 (stereo not given) | -0.47 | 0.4 | 59* | 2 | 0.4 | 62*
CCOC(=O)c1c(-c2ccncc2)csc1N | 0.13 | 0.3 | 49 | 7 | 0.5 | 66*
CCOC(=O)[C@@H]1[C@H]2COc3ccc(Br)cc3[C@@H]2N2C(=O)N(c3ccc(Cl)cc3)C(=O)[C@]12C | -0.12 | . | . | . | . | .
CC(=O)C1=C(O)C(=O)N(c2ccc(C)cc2)C1c1ccccn1 (stereo not given) | 1.4 | . | . | 11 | . | .
COc1ccccc1C(=O)NCc1ccccc1 | -0.89 | . | . | 3 | . | .
COc1ccc(S(=O)(=O)N(CC(=O)N2CCOCC2)c2cc(Cl)ccc2OC)cc1OC | 1.4 | 0.7 | 10 | . | 0.9 | 33
CCN(Cc1ccccc1)C(c1ccc(C)cc1)c1nnnn1C(C)(C)C (stereo not given) | 0.018 | 0.9 | 27 | 6 | 0.7 | 10
COCCN(C(=O)Cn1nnc2ccccc21)C(C(=O)NC1CCCC1)c1cccc(OC)c1OC (stereo not given) | 0.81 | 0.8 | 7 | 4 | 0.9 | 16
Cc1cccnc1-n1c(CCN2C(=O)c3ccccc3C2=O)nc2ccccc2c1=O | -0.28 | 0.9 | 38 | 5 | 0.6 | 7

Assay outcomes: PubChem BioAssay, several laboratories
